Results of several laboratories.
Compare with care: the assays were run in different laboratories.
Observed: enzyme activity
ABL1: Tyrosine-protein kinase ABL1 (ABL1, Homo sapiens, UniProt P00519)

Compound | target | test | conditions | remaining activity [%]
COc1cc(Nc2cnc(C#N)c(O[C@H](C)CN(C)C)n2)ncc1-c1cnn(C)c1 | ABL1 | inhibitor, radiometric | 1 µM | 83
O=C(Nc1cnn(-c2csc(C(=O)NC3COC3)c2)c1)Nc1ccccc1Cl | ABL1 | inhibitor | 5 µM | 83.4
Cc1cnc(NC2CCOCC2)nc1-n1cnc(C(=O)NC(CN)c2cc(F)cc(Cl)c2)c1 (centres unmarked) | ABL1 | inhibitor, radiometric | 1 µM | 103
CCCOc1ccc(OC)c(F)c1C(=O)c1ccc(C(=O)N[C@@H]2CNC[C@H]2NC(=O)c2ccc3[nH]ncc3c2)cc1 | Tyrosine-protein kinase ABL1 (ABL1, Homo sapiens, UniProt P00519, Q252H) | inhibitor | 10 µM | 76
Cc1ccc(NC(=O)c2ccc(C)c(C(F)(F)F)c2)cc1C#Cc1nn(C2CCC(O)CC2)c2ncnc(N)c12 (centres unmarked) | Tyrosine-protein kinase ABL1 (ABL1, Homo sapiens, UniProt P00519, M351T) |  | 10 µM | 0
CCN(CC)c1ccc(C2=NNC(=O)CC2C)cc1[N+](=O)[O-] (centres unmarked) | ABL1 | inhibitor | 10 µM | 87
Cc1[nH]c(/C=C2\C(=O)Nc3ccc(F)cc32)c(C)c1C(=O)N[C@H]1CCN(C(=O)N(C)C)C1 | ABL1 | inhibitor | 1 µM | 107
CC(C)(C)c1nc2c(s1)c1nc(N)ncc1c1ccc(NS(=O)(=O)c3c(F)cccc3F)c(F)c12 | ABL1 | inhibitor, radiometric | 1 µM | 93
